TbMetRS inhib: Trypanosoma brucei MetRS inhibition | purified T. brucei MetRS, ATP depletion, Kinase-Glo luminescence | inhibition, % at 11.9 µM | 360,000 compounds, 0.4% hits;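 active = inhibition above a per-plate cutoff of the control wells' mean inhibition plus 3 SD, cut at about 5.5% in these data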;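 also: 0% = DMSO wells median and 100% = median of wells with control inhibitor compound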
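assay system = parasite MetRS enzyme | timing = 15 min preincubation, 2 h reaction, all 25 °C | evaluation = percent inhibition relative to median high and low control wells | medium = HEPES buffer containing pyrophosphatase, BSA, spermine, DTT | compound = single dose, 11.9 µM final nominal, 0.9% final DMSO | detection = Kinase-Glo luminescence, ATP depletion format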
Exocytosis inh: blocks lytic granule exocytosis | inhibition, % at 10 µM | TALL-104 LAMP-1 surface exposure, flow cytometry; cells stimulated with thapsigargin and PMA | 360,000 compounds, 0.66% hits | AID 651702;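 active = inhibition above about 55%, limit read from the data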
ABCB6 inh MLPCN: inhibitors of human ABC transporter ABCB6; Q9NP58; K562-ABCB6 porphyrin accumulation, flow cytometry, 1 h; stronger effect = lower value; fluorescence ratio to DMSO, % at 10 µM; 360,000 compounds, 0.19% hits; AID 602162;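 active = fluorescence ratio to DMSO below 75%, the collection mean minus 3 SD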;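 also: signal is porphyrin accumulated inside mitochondria; 100% equals median channel fluorescence of DMSO control wells; lower ratio means ABCB6 inhibition with less porphyrin fluorescence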
hiPSC survival: hiPSC single-cell survival enhancement. ATPlite luminescence; 100% = ROCK inhibitor wells, 0% = DMSO. survival enhancement, % at 20 µM. 360,000 compounds, 0.044% hits. AID 602274; in the data active = survival enhancement above about 18%;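 also: cells exposed to compounds for 16 hours before the ATP read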
MC4R ag barr: agonists of human melanocortin 4 receptor (MC4R) beta-arrestin; U2OS MC4R beta-arrestin complementation, luminescence; percent of melanotan II response, DMSO zero; activation, % at 8.9 µM; 360,000 compounds, 0.98% hits;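 active = activation above a per-plate cutoff, the mean activation of sample wells on that plate plus 3 SD, cut at about 8% in these data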
Target sequence (P32245 whole entry, looked up): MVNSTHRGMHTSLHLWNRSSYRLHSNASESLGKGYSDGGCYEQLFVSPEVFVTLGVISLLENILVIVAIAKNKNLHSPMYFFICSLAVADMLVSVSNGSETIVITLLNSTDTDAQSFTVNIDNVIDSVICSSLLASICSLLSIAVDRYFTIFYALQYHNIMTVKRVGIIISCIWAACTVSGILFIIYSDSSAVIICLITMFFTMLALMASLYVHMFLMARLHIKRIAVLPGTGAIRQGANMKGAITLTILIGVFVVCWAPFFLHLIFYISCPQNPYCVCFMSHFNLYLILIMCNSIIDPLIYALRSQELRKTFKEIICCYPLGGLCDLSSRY
MC4R antagonist: blocks human MC4R cAMP signaling; P32245; MC4R-expressing cells, MTII-stimulated cAMP, LANCE TR-FRET; inhibition, % at 6.5 µM; 360,000 compounds, 0.48% hits;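 active = inhibition above its plate's cutoff, the mean of tested wells on that plate plus 3 SD, cut at about 29% in these data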;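 also: 0% = Melanotan II alone and 100% = Melanotan II plus saturating MCL0020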
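Test system: U2OS cells stably expressing human melanocortin 4 receptor (MC4R); also added: Melanotan II challenge; compound: 6.5 µM single dose; timing: 30-min compound preincubation, 1-h Melanotan II challenge, 1-h detection, room temperature; signal: Eu-cAMP/anti-cAMP TR-FRET, emission 671 nm; repeats: one well per compound, no replicates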
cAMP nonselect: counter-screen for MC4R antagonists: nonselective cAMP signaling inhibitors; shares compounds with MC4R antagonist; parental U2OS, forskolin cAMP, LANCE TR-FRET; inhibition, % at 6.5 µM; 1,600 compounds, 26% hits; AID 602193;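 active = mean inhibition over triplicates above the low-control well mean plus 3 SD, set per campaign, cut at about 13% in these data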;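 also: signal is single emission at 671 nm which falls as cellular cAMP rises; 0% = forskolin-stimulated wells and 100% = buffer without forskolin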
MC4R cAMP antag: human MC4R cAMP antagonism confirmation; inhibition, % at 6.5 µM; MC4R-expressing cells, MTII-stimulated cAMP, TR-FRET; shares compounds with MC4R antagonist; 1,600 compounds, 27% hits; in the data active = inhibition above about 29%;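 also: 0% = agonist stimulated wells alone and 100% = agonist stimulated wells plus saturating reference antagonist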
The depositor's hits bear a star. Compounds with a hit are over-represented: about 2.6% of the library has one in this group of screens.

`O=C(CC1C(=O)NCCN1Cc1ccc(-c2ccccc2)cc1)NCCCn1ccnc1` (stereo unspecified) gave TbMetRS inhib 0, Exocytosis inh 1, ABCB6 inh MLPCN 97, hiPSC survival 0, MC4R ag barr 1, MC4R antagonist 31*, cAMP nonselect -14 and MC4R cAMP antag -24.
For O=C(Nc1ccccc1Cl)c1cc(C2CCCCN2C(=O)c2ccccc2)on1 (stereo unspecified) the results were TbMetRS inhib 0, Exocytosis inh 0, ABCB6 inh MLPCN 104, hiPSC survival -3, MC4R ag barr 2, MC4R antagonist 35*, cAMP nonselect -14 and MC4R cAMP antag -33.
Cc1cc(C)n(-c2nnc(Cl)c3ccccc23)n1 was read as TbMetRS inhib -1, Exocytosis inh 6, ABCB6 inh MLPCN 101, hiPSC survival -2, MC4R ag barr -5, MC4R antagonist 37*, cAMP nonselect 30* and MC4R cAMP antag 46*.
Cc1ccc(S(=O)(=O)/N=C2/C=C(Sc3ncn[nH]3)C(=O)c3ccccc32)cc1 was read as TbMetRS inhib 3, Exocytosis inh 108*, ABCB6 inh MLPCN 105, hiPSC survival -2, MC4R ag barr -1, MC4R antagonist 48*, cAMP nonselect 27* and MC4R cAMP antag 35*.
`C[C@H]1NC(=O)[C@@]2(C)[C@@H](c3ccccc3)[C@H]3COc4ccccc4[C@@H]3N2C1=O` gave TbMetRS inhib 0, Exocytosis inh 0, ABCB6 inh MLPCN 99, hiPSC survival -2, MC4R ag barr -1 and MC4R antagonist 4.
For O=C(Nc1ccccc1)c1ccc(NC2CCCCC2)c(S(=O)(=O)N2CCOCC2)c1 the results were TbMetRS inhib 0, Exocytosis inh -2, ABCB6 inh MLPCN 89, hiPSC survival 1, MC4R ag barr 0 and MC4R antagonist 12.
Cc1ccccc1CNC(=O)Cc1ccccc1[N+](=O)[O-] was read as TbMetRS inhib -1, Exocytosis inh -2, ABCB6 inh MLPCN 112, hiPSC survival -1, MC4R ag barr 2 and MC4R antagonist 1.
For O=c1c2ccccc2[nH]c(=S)n1CCCN1CCC(Cc2ccccc2)CC1 the results were TbMetRS inhib 0, Exocytosis inh 43, ABCB6 inh MLPCN 94, hiPSC survival 0, MC4R ag barr -1 and MC4R antagonist -4.
`CSCCn1c(C(C)(C)C)cc(C(=O)O)c1C` gave TbMetRS inhib -1, Exocytosis inh 2, ABCB6 inh MLPCN 101, hiPSC survival 0, MC4R ag barr -2 and MC4R antagonist 7.
For COc1ccc(C(=O)/C=C/C(=O)N(CC(=O)NC2CCCCC2)Cc2ccccc2)c(O)c1 the results were TbMetRS inhib 0, Exocytosis inh 46, ABCB6 inh MLPCN 96, hiPSC survival -3, MC4R ag barr -2, MC4R antagonist 40*, cAMP nonselect 5 and MC4R cAMP antag 11.
`COc1cc2c(cc1NC(=O)CN1C(=O)NC3(CCc4ccccc43)C1=O)oc1ccccc12` (stereo unspecified) gave TbMetRS inhib 1, Exocytosis inh 5, ABCB6 inh MLPCN 94, hiPSC survival -1, MC4R ag barr 0, MC4R antagonist 44*, cAMP nonselect 2 and MC4R cAMP antag 27.
Screening CCN(CC)CC(=O)Nc1ccc(Oc2ccc(NC(=O)CN(CC)CC)cc2)cc1 returned TbMetRS inhib 1, Exocytosis inh 17, ABCB6 inh MLPCN 96, hiPSC survival 2, MC4R ag barr 0 and MC4R antagonist 9.
For COc1cccc(-c2nnc(-c3ccc(C)o3)o2)c1 the results were TbMetRS inhib 0, Exocytosis inh -7, ABCB6 inh MLPCN 96, hiPSC survival -5, MC4R ag barr -3 and MC4R antagonist 1.
Screening N#CC(C#N)=C1C=CC=CN1/C(=C\c1ccco1)C(=O)c1ccc(-c2ccccc2)cc1 returned TbMetRS inhib 0, Exocytosis inh 28, ABCB6 inh MLPCN 99, hiPSC survival 0, MC4R ag barr -4, MC4R antagonist 31*, cAMP nonselect 0 and MC4R cAMP antag 13.
